In paper PMC3032042 (Chemico-biological interactions, 2010):
“Also recorded” adds a separate entry of the source. Where two headings read alike, the source gives them in different places.

Key:
[1] = target: T1, rSULT1A1 (Rattus norvegicus, UniProt P17988); assay: Binding of TNP-AMP and PAP to rSULT1A1
How it was run: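 Recombinant rat enzyme (expressed in E. coli BL21(DE3), purified on PAP-agarose) at 0.34 µM in potassium phosphate pH 7.0, 37 °C, in a quartz cuvette. Titrated with TNP-AMP and the fluorescence increase recorded (ex 435/em 545 nm). PAP titration then displaced TNP-AMP, and the fluorescence decrease was recorded. Kd from a single-site binding fit corrected for non-specific binding.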

[2] = target: T1, rSULT1A1; settings: GSSG-pretreated enzyme; cited from earlier work
[3] = target: T1, rSULT1A1; settings: cited from earlier work; for IC50: rSULT1A1 with all cysteines in the thiol form, 2-naphthol as the substrate; for inhibitor status with rSULT1A1: standard assay conditions, reduced rSULT1A1
[4] = target: T1, rSULT1A1; assay: Kd of OHPCBs with rSULT1A1 by displacement of ANS; assay type: binding
How it was run: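 Recombinant rat enzyme (E. coli-expressed, PAP-agarose purified), DTT removed by gel filtration, pretreated with 1 mM GSH or GSSG for 1 h at 25 °C under argon. Enzyme at 0.34 µM in 0.25 M potassium phosphate pH 7.0, held 2 min at 37 °C under argon. ANS added (10 µM final), then titrated with test compound in ethanol. Fluorescence ex 380/em 465 nm. Duplicates; one-site fit corrected for non-specific ANS binding.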

[5] = target: rSULT1A1-PAP complex (Rattus norvegicus, UniProt P17988); assay: Kd of OHPCBs with the rSULT1A1-PAP complex by displacement of ANS; assay type: binding
How it was run: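 DTT-free recombinant rat enzyme pretreated with 1 mM GSH or GSSG for 1 h at 25 °C under argon. Enzyme at 0.34 µM in 0.25 M potassium phosphate pH 7.0, held 2 min at 37 °C under argon. ANS added (10 µM final), then 0.27 mM PAP to form the complex, then titrated with test compound in ethanol. Read at ex 380/em 465 nm. Duplicates; one-site fit corrected for non-specific ANS binding.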

[6] = target: T1, rSULT1A1; assay: Sulfation of OHPCBs catalyzed by rSULT1A1; assay type: biochemical; settings: standard assay conditions (reduced enzyme)
How it was run: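 Rat SULT1A1 expressed in E. coli BL21(DE3) from pET-3c and purified on PAP-agarose affinity column. Reaction at 37 °C: 0.25 M potassium phosphate pH 7.0, 200 µM PAPS, 7.5 mM 2-mercaptoethanol, 10 µM test compound added in acetone (3.3% v/v final). Started with 0.75 µg enzyme, stopped with methanol after 6 min. Sulfation rate from HPLC of substrate-dependent PAP formation.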

[7] = read-out: Kd values for OHPCBs with rSULT1A1, Without PAP, GSH, enzyme pretreated with 1 mM GSH, pH 7.0, 37 °C
[8] = read-out: Kd values for OHPCBs with rSULT1A1, Without PAP, GSSG, enzyme pretreated with 1 mM GSSG, pH 7.0, 37 °C
[9] = read-out: Kd values for OHPCBs with rSULT1A1, With 0.27 mM PAP, GSH, enzyme pretreated with 1 mM GSH, pH 7.0, 37 °C
[10] = read-out: Kd values for OHPCBs with rSULT1A1, With 0.27 mM PAP, GSSG, enzyme pretreated with 1 mM GSSG, pH 7.0, 37 °C

Chain of rSULT1A1-PAP complex (P17988 whole entry, one chain of several): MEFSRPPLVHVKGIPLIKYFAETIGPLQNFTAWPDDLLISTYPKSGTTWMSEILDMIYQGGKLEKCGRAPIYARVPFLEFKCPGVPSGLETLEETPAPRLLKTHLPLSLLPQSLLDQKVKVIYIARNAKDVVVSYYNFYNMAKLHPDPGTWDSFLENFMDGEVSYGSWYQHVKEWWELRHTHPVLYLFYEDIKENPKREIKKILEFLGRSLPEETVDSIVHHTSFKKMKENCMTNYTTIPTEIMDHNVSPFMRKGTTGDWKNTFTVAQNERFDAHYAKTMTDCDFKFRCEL
T1 sequence (P17988 whole entry): as the sequence (P17988 whole entry, one chain of several) above

| Compound | Kd ([1]; read-out: Kd of TNP-AMP binding to rSULT1A1, 0.34 µM rSULT1A1, potassium phosphate buffer pH 7.0, 37°C, fluorescence at 545 nm) [nM] | substrate status with GSSG-pretreated (oxidized) rSULT1A1 [2] | IC50 [3] [nM] | Kd [4, 7] [nM] | Kd [4, 8] [nM] | Kd [5, 9] [nM] | Kd [5, 10] [nM] | inhibitor status with rSULT1A1 [3] | substrate status with rSULT1A1 [6] | Kd ([1]; Kd of PAP displacing TNP-AMP bound to rSULT1A1, 0.34 µM rSULT1A1, pH 7.0, 37°C, Figure 4B) [nM] |
| --- | --- | --- | --- | --- | --- | --- | --- | --- | --- | --- |
| 2'-(or-3')-O-(trinitrophenyl)adenosine 5'-monophosphate [TNP-AMP] | 6500 | – | – | – | – | – | – | – | – | – |
| Oc1c(Cl)cc(-c2ccccc2)cc1Cl [4-OH PCB 14] | – | converted from inhibitors to substrates | 270 | 260 ± 30 | 220 ± 20 | 400 ± 50 | 290 ± 40 | – | – | – |
| Oc1c(Cl)cc(-c2ccccc2Cl)cc1Cl [4-OH PCB 34] | – | non-substrates for GSSG-pretreated enzyme | 340 | 370 ± 10 | 230 ± 10 | 490 | 540 ± 10 | inhibitors of the enzyme | – | – |
| Oc1ccc(-c2ccccc2Cl)cc1Cl [4’-OH PCB 6] | – | converted from inhibitors to substrates | 23000 | 660 ± 200 | 500 ± 100 | 880 ± 30 | 720 ± 10 | – | – | – |
| Oc1ccc(-c2cc(Cl)ccc2Cl)cc1 [4’-OH PCB 9] | – | – | – | 12000 ± 4000 | 7100 ± 1300 | 3100 ± 1500 | 3300 ± 100 | – | substrates for rSULT1A1 | – |
| Oc1ccc(-c2ccc(Cl)c(Cl)c2)cc1 [4’-OH PCB 12] | – | – | – | 4000 ± 800 | 2500 ± 700 | 3100 ± 10 | 4600 ± 1200 | – | substrates for rSULT1A1 | – |
| Oc1ccc(-c2ccc(Cl)cc2Cl)cc1Cl [4’-OH PCB 25] | – | – | – | – | – | – | – | the weakest inhibitor | – | – |
| Oc1ccc(-c2ccc(Cl)c(Cl)c2)c(Cl)c1 [4’-OH PCB 33] | – | converted from inhibitors to substrates; also recorded: substrates for oxidized rSULT1A1 | 26000 | 2000 ± 100 | 2500 ± 400 | 2000 ± 10 | 2400 ± 40 | relatively weak inhibitors | – | – |
| Oc1ccc(-c2ccc(Cl)c(Cl)c2)cc1Cl [4’-OH PCB 35] | – | – | – | 3600 ± 900 | 1600 ± 400 | 1600 ± 100 | 1700 ± 100 | – | substrates for rSULT1A1; also recorded: the weakest substrate | – |
| Oc1ccc(-c2cc(Cl)cc(Cl)c2)cc1Cl [4’-OH PCB 36] | – | substrates for oxidized rSULT1A1 | – | – | – | – | – | relatively weak inhibitors | – | – |
| Oc1c(Cl)cc(-c2ccc(Cl)cc2Cl)cc1Cl [4’-OH PCB 68] | – | non-substrates for GSSG-pretreated enzyme | 850 | 670 ± 100 | 530 ± 100 | 470 ± 20 | 400 ± 40 | inhibitors of the enzyme | – | – |
| Oc1ccc(Cl)cc1-c1ccc(Cl)c(Cl)c1 [6’-OH PCB 35] | – | – | – | 65000 ± 32000 | 117000 ± 36000 | 3700 ± 10 | 3600 ± 1300 | – | substrates for rSULT1A1 | – |
| Nc1ncnc2c1ncn2[C@@H]1O[C@H](COP(=O)(O)O)[C@@H](OP(=O)(O)O)[C@H]1O [PAP, Adenosine 3’,5’-diphosphate] | – | – | – | – | – | – | – | – | – | 2600 |
